Measured values as given in ChEMBL document CHEMBL2021865, “Design, synthesis and structure-activity relationship of N-substituted tropane muscarinic acetylcholine receptor antagonists” (Bioorg Med Chem Lett, 2012).
Calls of active or inactive are those of the source. The rule behind the calls is not given here.

Experiments:
[1] = molecular target: T1, Muscarinic acetylcholine receptor M3 (Homo sapiens, UniProt P20309); assay: Antagonist potency at human muscarinic acetylcholine M3 receptor expressed in CHO cells assessed as inhibition of Ach-induced calcium mobilization by FLIPR analysis relative to control; type: functional, cell-based; settings: for Kb: read-out: pA2 (converted)
Outline: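 Human M3 receptor in CHO cells, ACh-stimulated calcium mobilization by FLIPR. pA2 derived from the ratio of the ACh EC50 with and without antagonist. Run only where the IC50 was below 10 nM. Values above 11 could not be determined accurately.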
Target sequence in this assay (P20309 whole entry): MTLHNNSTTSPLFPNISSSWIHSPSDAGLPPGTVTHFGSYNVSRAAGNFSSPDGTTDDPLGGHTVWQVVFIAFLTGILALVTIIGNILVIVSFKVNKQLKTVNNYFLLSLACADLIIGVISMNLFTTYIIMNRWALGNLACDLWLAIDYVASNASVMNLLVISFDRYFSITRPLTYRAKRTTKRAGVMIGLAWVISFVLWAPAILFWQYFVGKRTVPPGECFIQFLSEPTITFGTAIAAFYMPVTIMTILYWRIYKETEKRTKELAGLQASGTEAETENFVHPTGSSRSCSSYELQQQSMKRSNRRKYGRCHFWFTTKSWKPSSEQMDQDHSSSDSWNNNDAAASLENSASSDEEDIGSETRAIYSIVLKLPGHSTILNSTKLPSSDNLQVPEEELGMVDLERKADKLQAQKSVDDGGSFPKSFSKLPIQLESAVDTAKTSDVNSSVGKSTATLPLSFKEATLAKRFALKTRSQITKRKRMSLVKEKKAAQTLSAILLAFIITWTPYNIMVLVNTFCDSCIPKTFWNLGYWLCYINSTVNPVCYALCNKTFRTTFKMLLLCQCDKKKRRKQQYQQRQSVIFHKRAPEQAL

[2] = molecular target: T1, Muscarinic acetylcholine receptor M3; assay: Antagonist activity at human muscarinic acetylcholine M3 receptor expressed in CHO cells assessed as inhibition of Ach-induced calcium mobilization by FLIPR analysis; type: functional, cell-based
Outline: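 Calcium mobilization read by standard FLIPR protocol. IC50 in nM, mean of two or more independent assays.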
Target sequence in this assay (P20309 whole entry): as above

[3] = molecular target: T2, Muscarinic acetylcholine receptor M2 (Homo sapiens, UniProt P08172); assay: Displacement of [3H]-N-methyl scopolamine from muscarinic acetylcholine M2 receptor expressed in CHO cell membrane; type: cell membranes
T2 sequence (P08172 whole entry): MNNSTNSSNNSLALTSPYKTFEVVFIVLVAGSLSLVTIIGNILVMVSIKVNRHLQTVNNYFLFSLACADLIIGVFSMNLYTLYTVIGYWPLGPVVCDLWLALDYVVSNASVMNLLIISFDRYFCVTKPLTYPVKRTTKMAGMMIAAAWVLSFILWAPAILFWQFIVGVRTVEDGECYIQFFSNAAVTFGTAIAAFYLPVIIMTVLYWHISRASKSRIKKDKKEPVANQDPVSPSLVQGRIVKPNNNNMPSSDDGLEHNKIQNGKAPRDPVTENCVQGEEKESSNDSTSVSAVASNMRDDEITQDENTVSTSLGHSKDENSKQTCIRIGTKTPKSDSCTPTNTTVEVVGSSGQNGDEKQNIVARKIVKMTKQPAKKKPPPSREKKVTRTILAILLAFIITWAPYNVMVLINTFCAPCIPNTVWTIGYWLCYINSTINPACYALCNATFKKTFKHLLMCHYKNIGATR
Outline: (§1)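 Membranes from CHO cells, SPA-format radioligand binding against 0.5 nM [3H]-N-methyl scopolamine. Values are the mean of three independent assays.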

[4] = test system: Mus musculus; assay: Bronchoprotective activity in mouse against methacholine-induced bronchoconstriction assessed as time duration of bronchoprotection at 0.05 ug administered intranasally; type: functional
Outline: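 Conscious mice, methacholine-induced bronchoconstriction. Duration of bronchoprotection taken as the time to 50% loss of maximum protection.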

[5] = molecular target: T1, Muscarinic acetylcholine receptor M3; assay: Displacement of [3H]-N-methyl scopolamine from muscarinic acetylcholine M3 receptor expressed in CHO cell membrane; type: cell membranes; outline: as §1
Target sequence in this assay (P20309 whole entry): as the sequence (P20309 whole entry) above

[6] = Plasma clearance in rat at 1 mg/kg, iv; type: ADME, organism-based; parameters: dose 1 mg/kg, route intravenous
Outline: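 Rats dosed iv at 1 mg/kg. Systemic plasma clearance in ml/min/kg.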

[7] = test system: Rattus norvegicus; assay: Oral bioavailability in rat at 2 mg/kg; type: ADME, organism-based; settings: in vivo, BLD = below limit of detection
Outline: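 Rats dosed orally at 2 mg/kg. Percent bioavailability calculated from plasma levels.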

[8] = test system: Mus musculus; assay: Antagonist potency at muscarinic acetylcholine M3 receptor in intranasally dosed mouse assessed as inhibition of Mch-induced bronchoconstriction; type: functional
Outline: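 Conscious mice challenged with methacholine to induce bronchoconstriction. ED50 expressed as µg per mouse, n = 1.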

[9] = molecular target: T3, Muscarinic acetylcholine receptor M1 (Homo sapiens, UniProt P11229); assay: Displacement of [3H]-N-methyl scopolamine from muscarinic acetylcholine M1 receptor expressed in CHO cell membrane; type: cell membranes; outline: as §1
T3 sequence (P11229 whole entry): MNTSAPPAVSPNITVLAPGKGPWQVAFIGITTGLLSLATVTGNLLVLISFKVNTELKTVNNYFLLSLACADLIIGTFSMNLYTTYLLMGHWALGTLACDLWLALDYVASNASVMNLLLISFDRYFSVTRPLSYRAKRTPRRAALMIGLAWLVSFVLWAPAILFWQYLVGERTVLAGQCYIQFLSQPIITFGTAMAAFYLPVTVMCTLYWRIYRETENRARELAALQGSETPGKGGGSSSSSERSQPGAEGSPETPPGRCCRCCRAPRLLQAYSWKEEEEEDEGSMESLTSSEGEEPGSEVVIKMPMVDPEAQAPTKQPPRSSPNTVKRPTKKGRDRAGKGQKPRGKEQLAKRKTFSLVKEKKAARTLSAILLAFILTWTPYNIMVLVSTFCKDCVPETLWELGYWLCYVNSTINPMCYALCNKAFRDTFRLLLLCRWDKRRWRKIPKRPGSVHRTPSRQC

[10] = molecular target: T1, Muscarinic acetylcholine receptor M3
Target sequence in this assay (P20309 whole entry, looked up): as the sequence (P20309 whole entry) above

SMILES	Kb [1] [nM]	IC50 [2] [nM]	other results
C[N@+]1(CCCc2ccccc2)C2CCC1C[C@@H](CC(C#N)(c1ccccc1)c1ccccc1)C2	< 0.01	< 10	–
C=CCCCC[N@+]1(C)C2CCC1C[C@H](CC(C#N)(c1ccccc1)c1ccccc1)C2 [listing 1 of 2 here]	< 0.01	< 10	–
C[N@+]1(CCOCc2ccccc2)C2CCC1C[C@@H](CC(C#N)(c1ccccc1)c1ccccc1)C2	< 0.01	< 10	–
C[N@+]1(CC2CC2)C2CCC1C[C@H](CC(C#N)(c1ccccc1)c1ccccc1)C2	–	26.3	–
C=CCCCC[N@+]1(C)C2CCC1C[C@H](CC(C#N)(c1ccccc1)c1ccccc1)C2.[Br-]	–	–	Ki [3]: 0.1 nM; Time [4]: >96 h; pA2 ([1]; cho): > 11; Ki [5]: 0.16 nM; clearance [6]: 125 mL/min/kg; F [7]: BLD; ED50 [8]: 0.02 µg; Ki [9]: 0.12 nM
C[N@+]1(CCCOCc2ccccc2)C2CCC1C[C@@H](CC(C#N)(c1ccccc1)c1ccccc1)C2	0.0398	< 10	–
C[N@+]1(CCOc2ccccc2)C2CCC1C[C@@H](CC(C#N)(c1ccccc1)c1ccccc1)C2	< 0.01	< 10	–
CCCCCC[N@+]1(C)C2CCC1C[C@H](CC(C#N)(c1ccccc1)c1ccccc1)C2	< 0.01	< 10	–
COCCOCC[N+]1(C)[C@@H]2CC[C@H]1C[C@@H](CC(C#N)(c1ccccc1)c1ccccc1)C2 (mixture of isomers)	0.631	< 10	–
CCCCCCCCCCCC[N+]1(C)[C@@H]2CC[C@H]1C[C@H](CC(C#N)(c1ccccc1)c1ccccc1)C2 (mixture of isomers)	–	64	–
COCC[N+]1(C)[C@@H]2CC[C@H]1C[C@@H](CC(C#N)(c1ccccc1)c1ccccc1)C2 (mixture of isomers)	0.501	< 10	–
CC[N+]1(C)[C@@H]2CC[C@H]1C[C@@H](CC(C#N)(c1ccccc1)c1ccccc1)C2 (mixture of isomers)	0.0501	< 10	–
C[N+]1(Cc2ccccc2)[C@@H]2CC[C@H]1C[C@@H](CC(C#N)(c1ccccc1)c1ccccc1)C2 (mixture of isomers)	–	318	–
C[N+]1(CC2CC2)[C@@H]2CC[C@H]1C[C@@H](CC(C#N)(c1ccccc1)c1ccccc1)C2 (mixture of isomers)	0.0501	< 10	–
C=CCCCC[N+]1(C)[C@@H]2CC[C@H]1C[C@@H](CC(C#N)(c1ccccc1)c1ccccc1)C2 (mixture of isomers)	–	85.2	–
C=CC[N+]1(C)[C@@H]2CC[C@H]1C[C@@H](CC(C#N)(c1ccccc1)c1ccccc1)C2 (mixture of isomers)	1.26	< 10	–
CCC[N+]1(C)[C@@H]2CC[C@H]1C[C@@H](CC(C#N)(c1ccccc1)c1ccccc1)C2 (mixture of isomers)	0.0501	< 10	–
C[N+]1(CCCC#N)[C@@H]2CC[C@H]1C[C@@H](CC(C#N)(c1ccccc1)c1ccccc1)C2 (mixture of isomers)	0.158	< 10	–
C[N+]1(CCC2CCCCC2)[C@@H]2CC[C@H]1C[C@@H](CC(C#N)(c1ccccc1)c1ccccc1)C2 (mixture of isomers)	–	109	–
C[N+]1(CCO)[C@@H]2CC[C@H]1C[C@@H](CC(C#N)(c1ccccc1)c1ccccc1)C2 (mixture of isomers)	0.158	< 10	–
C[N@+]1(CCCOc2ccccc2)C2CCC1C[C@@H](CC(C#N)(c1ccccc1)c1ccccc1)C2	< 0.01	< 10	–
C[N+]1(CC2CCCCC2)[C@@H]2CC[C@H]1C[C@@H](CC(C#N)(c1ccccc1)c1ccccc1)C2 (mixture of isomers)	–	89.6	–
C=CCCCC[N@+]1(C)C2CCC1C[C@@H](CC(C#N)(c1ccccc1)c1ccccc1)C2	–	32	–
C[N@+]1(CC2CC2)C2CCC1C[C@@H](CC(C#N)(c1ccccc1)c1ccccc1)C2	0.0251	< 10	–
C=CCCCC[N@+]1(C)C2CCC1C[C@H](CC(C#N)(c1ccccc1)c1ccccc1)C2 [listing 2 of 2 here]	–	–	pA2 [10]: Active
CCCC[N@+]1(C)C2CCC1C[C@H](CC(C#N)(c1ccccc1)c1ccccc1)C2	< 0.01	< 10	–
CCCCCCCC[N@+]1(C)C2CCC1C[C@H](CC(C#N)(c1ccccc1)c1ccccc1)C2	0.0794	< 10	–
